PostGolgi ctrl: growth of the yeast control strain, post-Golgi counter-screen | actives 5% (n = 98,000) | efflux-deficient yeast background strain, growth absorbance A615, 16 h | inhibition, % at 10 µM
HePTP inh: inhibitors of human HePTP phosphatase; actives 0.64% (n = 110,000); AID 521; P35236; inhibition, % at 20 µM; recombinant HePTP phosphatase activity, OD absorbance; in the data active = inhibition above about 50%;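 note: plate controls were vehicle for no effect and reference inhibitor for full effect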
PostGolgi yeast: growth inhibition of a yeast mutant, post-Golgi transport screen; post-Golgi transport phenotypic cell assay; inhibition, % at 10 µM; actives 0.9% (n = 98,000); AID 739;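 note: yeast cells grown in 1536-well plates; yeast grown about 18 h at 30C before absorbance read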
tolC growth inh: blocks growth of E. coli BW25113 tolC mutant; OD615; growth inhibition, % at 10 µM (by protocol); actives 2.2% (n = 65,000); AID 573;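 active = growth inhibition at or above a cutoff equal to the mean over every tested compound plus 3 SD, cut at about 60% in these data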;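 note: growth measured after 20 h incubation at 37 °C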
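Doses: one dose of 10 µM final / Material: E. coli BW25113 ΔtolC::kan, tolC deletion mutant strain / Buffer or medium: LB with kanamycin 50 µg/mL / Evaluation: percent growth inhibition / Detection: optical density read at 615 nm / Incubation: 37 °C, 20 h exposure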
PLAP activator: activates human placental alkaline phosphatase; purified PLAP enzyme, luminescent substrate read-out; stronger effect = higher value; activation fold at 20 µM; actives 1.2% (n = 96,000); AID 696; in the data active = activation fold above about 2
Target sequence (P05187 whole entry, looked up): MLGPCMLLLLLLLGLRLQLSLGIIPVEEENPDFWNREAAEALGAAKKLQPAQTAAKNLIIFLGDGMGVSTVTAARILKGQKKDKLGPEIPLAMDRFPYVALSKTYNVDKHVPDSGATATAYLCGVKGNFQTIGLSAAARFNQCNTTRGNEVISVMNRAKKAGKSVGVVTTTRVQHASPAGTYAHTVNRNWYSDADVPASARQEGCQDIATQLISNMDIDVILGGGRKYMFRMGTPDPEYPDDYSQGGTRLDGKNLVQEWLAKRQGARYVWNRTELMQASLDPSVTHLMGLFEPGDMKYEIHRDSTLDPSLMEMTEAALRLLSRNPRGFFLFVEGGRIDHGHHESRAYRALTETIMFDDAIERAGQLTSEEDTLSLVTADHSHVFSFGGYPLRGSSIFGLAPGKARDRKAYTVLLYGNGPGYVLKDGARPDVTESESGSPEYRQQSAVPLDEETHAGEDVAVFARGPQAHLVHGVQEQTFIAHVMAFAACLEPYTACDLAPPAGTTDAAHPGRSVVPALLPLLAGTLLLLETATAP
E coli WT exp: growth inhibitors of E. coli BW25113 wild type. OD600 absorbance. growth inhibition, % at 100 µM. actives 0.15% (n = 98,000);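 active = growth inhibition above about 50% at one test dose, limit read from the data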;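 note: growth measured after 20 h incubation at 37 °C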
* hit, by the source's call; . = not tested or not shown; ! = not confirmed by another sample. This is a sample that favours compounds with a hit; in the whole collection about 5.4% have one here. Cut-off read from the data, not from the text of the source, unless noted: active = inhibition above about 30%; inactive = the rest.

SMILES	PostGolgi ctrl	HePTP inh	PostGolgi yeast	tolC growth inh	PLAP activator	E coli WT exp
O=S(=O)(c1cc(-c2nc3ccccc3s2)ccc1Cl)N1CCOCC1	5	.	22	.	0.9	-1
COc1ccc(C(c2nnnn2Cc2ccc(F)cc2)N2CCN(c3ccc(OC)cc3)CC2)cc1 (stereo unspecified)	29	1	3	26	1.5	-10
CC(C)(C)c1ccc(C(=O)OCCNC(=O)c2c(Cl)nc3ccccn23)cc1	37*	.	-2	.	1.6	-8
O=C(NC(NC(=S)Nc1ccccc1Cl)C(Cl)(Cl)Cl)c1ccccc1F (stereo unspecified)	.	-9	.	.	.	.
O=C(Nc1ccc(NC(=O)c2ccc(-c3ccc(Br)cc3)o2)cc1)c1ccco1	.	-10	.	.	.	.
O=C(N/N=C\c1ccccc1)c1sccc1-n1cccc1	1	.	-18	.	1	0
COc1ccccc1OCc1ccc(C(=O)N2N=C(C(F)F)CC2(O)C(F)F)o1 (stereo unspecified)	9	.	-4	.	1.6	-2
C=CCn1c(C)cc(C(=O)CSc2n[nH]c(N)n2)c1C	3	.	-2	.	2.7*	-1
O=C(NCc1ccc2c(c1)OCO2)C1CCCN1C(=O)Nc1ccccc1 (stereo unspecified)	-1	6	33*	-12	1	2
Cc1cccc(C)c1N1CCN(c2ccc3nnc(C(F)(F)F)n3n2)CC1	48*	.	19	.	1.6	9
CCCCCn1c(CN2CCN(c3cc(Cl)ccc3C)CC2)nc2c1c(=O)[nH]c(=O)n2C	56*	6	-2	2	1.1	3
COc1ccc(C2C(C#N)=C(N)N3C(=C2C#N)Sc2ccccc23)cc1 (stereo unspecified)	30*	14	-8	15	1	-4
CCOC(=O)c1cc(-c2ccncc2)nc2c1c(C)nn2C	12	2	-6	7	1.4	0
O=Nc1c(O)n(Cc2ccc(Cl)c(Cl)c2)c2ccccc12	59*	.	22	.	1.1	10
COc1cccc(OC)c1/C(O)=C(\C#N)c1nc2ccccc2[nH]1	-2	6	10	1	1.6	2
O=C(O)c1cccc(COc2ccccc2Cl)c1	11	-2	-11	22	1.1	-1
COc1ccc(OC)c(-c2cc(C(=O)N3CCc4ccccc4C3)no2)c1	41*	9	-1	69*	1.1	-19
COc1cccc(CN2CCN(Cc3cccnc3)CC2)c1	.	-15	.	.	.	.
O=C(Nc1ccc(Cl)cc1)OCCn1nnnc1C(c1ccccc1)N1CCOCC1 (stereo unspecified)	-3	10	0	1	1.5	30
CNC(=O)Nc1cccc(C(F)(F)F)c1	15	6	10	-7	.	9
CSc1nc2c(ccc3ccccc32)o1	2	11	2	2	.	-2
O=C(Nc1ccc(Cl)c(Cl)c1)Nn1cnnc1	.	5	.	.	.	.
CN=C(Nc1cc(C)nn1-c1ccccc1)c1ccc(F)cc1	3	7	-1	-6	1	-14
CCn1c2ccccc2c2cc(/C(C)=N/O)ccc21	65*	.	4	.	0.8	9
CC(C)(C)S(=O)(=O)c1cnc2c(-c3ccc(Cl)cc3)cnn2c1N	34*	.	4	.	1	-13
SMILES	PostGolgi ctrl	HePTP inh	PostGolgi yeast	tolC growth inh	PLAP activator	E coli WT exp
CS(=O)(=O)c1ccc2nc(NC(=O)C3COc4ccccc4O3)sc2c1 (stereo unspecified)	7	-2	2	9	1	-6
O=S(=O)(c1cccc2cccnc12)N(CCO)CCO	1	6	-10	-18	0.9	-2
O=C(c1ccccc1)c1cccc(NC(=O)c2ccco2)c1	38*	8	-4	32	0.6	2
CCOCCCN(C(=O)Nc1ccc(CC)cc1)C1CCN(C(C)=O)CC1	6	-11	14	-12	1.2	0
c1cnc2c(OCc3nc4ccccc4[nH]3)cccc2c1	-7	14	1	37	2.1*	2
O=C(O)COc1ccc(-c2nc3sc4c(c3c(=O)[nH]2)CCCC4)cc1	.	28	.	.	.	.
O=C(CSc1nc(O)c(Cc2ccccc2F)c(=O)[nH]1)N1CCCCCC1	5	4	-4	1	1	1
Nc1c(C(=O)OCC2CCCO2)c2nc3ccccc3nc2n1-c1ccc2c(c1)OCCO2 (stereo unspecified)	2	7	43*	19	1.5	1
CCS(=O)(=O)N1CCN(CC2CC3C=CC2C3)CC1 (stereo unspecified)	-1	7	2	-13	1.4	4
CCOC(=O)c1c(NC(=S)NCCc2ccccc2)sc2c1CC(C)(C)OC2	.	-8	.	.	.	.
O=C(OCC(=O)N1CCN(C(=O)c2ccco2)CC1)c1cc(-c2ccccc2)nc2ccccc12	47*	-2	44*	28	1.5	-14
CN1C(=O)/C(=C\c2ccccc2OCCOCCOc2ccccc2)SC1=S	.	4	.	.	.	.
Oc1c(C(c2ccco2)N2CCN(C(c3ccccc3)c3ccccc3)CC2)sc2ncnn12 (stereo unspecified)	11	-4	-2	64*	2.1*	-4
Cc1occc1-c1nnc(SCC(=O)c2ccc(F)cc2)n1Cc1ccco1	14	2	-2	20	1.2	-6
C=CCNC(=S)NNC(=O)C(CCC(C)C)CC(C)O (stereo unspecified)	17	.	1	.	2.7*	0
CCC(C)n1c(-c2cccs2)nc2nc3ccccc3nc21 (stereo unspecified)	35*	5	3	29	0.9	-3
O=C(O)c1cc(-c2ccc(/C=N/n3cnnc3)o2)ccc1O	.	103*	.	.	.	.
CC(C)(C)OC(=O)N1CCC[C@H]1c1nnc(SCc2c(Cl)cccc2Cl)o1	14	-3	-2	79*	1.7	5
COc1ccc(OC)c(-c2cc(C(=O)NCCN3CCOCC3)no2)c1	0	3	2	-20	1.1	3
CCOC(=O)N1CCC(Nc2nc3ccccc3nc2NS(=O)(=O)c2ccc(Cl)cc2)CC1	12	2	3	80*	1	0
COC(=O)c1ccccc1NC(=O)N1CCN(S(=O)(=O)c2ccc(Cl)cc2)CC1	43*	-5	3	25	0.8	4
O=C(CSc1nnnn1-c1ccccc1)c1ccc([N+](=O)[O-])cc1	.	2	.	.	.	.
O=S(=O)(Nc1ccc2c(c1)OCCO2)c1ccc2oc3ccccc3c2c1	59*	-1	9	98*	1.3	-7
Cc1ccc(NC(=O)c2ccccc2)s1	4	-9	-2	55	0.9	77*
O=C(NCc1ccc2c(c1)OCO2)c1cc(-n2cnnc2)ccc1Cl	46*	0	-8	-15	0.9	4
O=C(/C=C/c1ccccc1)CC(=O)C(F)(F)F	.	9	.	.	.	.
Cc1cc(OCC(=O)N2CCC(C(N)=O)CC2)ccc1Br	.	8	.	.	.	.
